The results in this text go back to ChEMBL document CHEMBL4396873, “Discovery of Potent, Selective, and Short-Acting Peptidic V2 Receptor Agonists” (J Med Chem, 2019).

Data set [1] concerns the target T1, Oxytocin receptor (Homo sapiens) (UniProt P30559).
T1 sequence (whole entry): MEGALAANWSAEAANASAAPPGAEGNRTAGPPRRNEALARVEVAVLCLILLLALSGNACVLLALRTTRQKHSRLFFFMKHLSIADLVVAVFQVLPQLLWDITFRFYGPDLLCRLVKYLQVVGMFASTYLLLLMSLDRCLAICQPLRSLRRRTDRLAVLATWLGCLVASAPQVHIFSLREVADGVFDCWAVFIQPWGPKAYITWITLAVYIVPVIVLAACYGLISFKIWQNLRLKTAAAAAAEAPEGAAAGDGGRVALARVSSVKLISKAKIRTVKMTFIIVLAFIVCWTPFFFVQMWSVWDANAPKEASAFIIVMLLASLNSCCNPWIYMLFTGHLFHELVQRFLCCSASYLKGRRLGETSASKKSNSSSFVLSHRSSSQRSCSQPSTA
Briefly: Agonist activity at human OTR stably expressed in CHOK1 cells up to 10000 nM by NFAT-luciferase reporter gene assay. It counts as cell-based. For orientation: In a reporter assay the amount or activity of a reporter protein is the signal.

Data set [2] addresses Vasopressin V1a receptor (Homo sapiens, UniProt P37288). Briefly: Agonist activity at recombinant human V1a receptor expressed in HEK293 cells up to 1000 nM measured after 5 hrs by luciferase reporter gene assay. Type of data set: cell-based. Conditions: hek293, 5 h.
Data set [3] is described as follows: Protein binding in rat plasma at 200 to 1000 ng/ml measured after 15 mins by UC-LC/MS/MS analysis. Type of data set: ADME, cell-free. Particulars: read-out: PPB (converted). In outline:
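Peptide spiked into rat plasma to final 200-1000 ng/mL, incubated 15 min at 37 °C, ultracentrifuged at 773,000 xg for 30 min at 37 °C; middle-layer sample quantified by LC/MS/MS; binding (%) = (Ci − Cm)/Ci × 100; quadruplicate.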

Data set [4] is described as follows: Clearance in Sprague-Dawley rat at 0.1 mg/kg, iv administered as cassette dose by LC-MS/MS analysis. Type of data set: ADME, organism-based. Particulars: in vivo.
Data set [5] is described as follows: Non-renal clearance in nephrectomized Sprague-Dawley rat at 0.1 mg/kg, iv administered as cassette dose by LC-MS/MS analysis. Type of data set: ADME, organism-based. Conditions: in vivo.

SMILES strings stand for the structures. Active and inactive are the calls of the source. The calls are words filed in the database; no cut-off is given here. Numbered stars: 1 amine (or outer) side, 2 acyl side, 3 side chain; on linkers, the order of the positions; unused ones are H or OH. Bridge positions count the residues as written; N and C are the ends. Square brackets hold non-standard residues; d marks the D form. Peptide text beside a SMILES is read from it. * marks the point of attachment. Phe(4-Cl) = N[C@@H](Cc1ccc(Cl)cc1)C(=O)O; Phe(4-F) = N[C@@H](Cc1ccc(F)cc1)C(=O)O; 2Thi = N[C@@H](Cc1cccs1)C(=O)O; Agmatine = N=C(N)NCCCCN*; Thz = O=C(O)[C@@H]1CSCN1; X1 = O=C(CCC[*:2])[*:1]

Sequence of Vasopressin V1a receptor (P37288 whole entry): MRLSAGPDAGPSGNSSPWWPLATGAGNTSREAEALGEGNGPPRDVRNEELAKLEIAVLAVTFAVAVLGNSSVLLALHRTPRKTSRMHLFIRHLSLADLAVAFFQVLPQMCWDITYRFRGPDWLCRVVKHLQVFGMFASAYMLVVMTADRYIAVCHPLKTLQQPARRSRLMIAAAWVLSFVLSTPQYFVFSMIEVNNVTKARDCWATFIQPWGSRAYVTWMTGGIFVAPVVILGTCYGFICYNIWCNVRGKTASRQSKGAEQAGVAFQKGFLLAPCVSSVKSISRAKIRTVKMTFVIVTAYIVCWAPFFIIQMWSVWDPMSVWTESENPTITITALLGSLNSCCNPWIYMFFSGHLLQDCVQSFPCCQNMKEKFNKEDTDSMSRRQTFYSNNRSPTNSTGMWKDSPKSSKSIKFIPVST

As usually defined, the clearance is the volume of plasma or blood freed of the substance per unit of time. Low readings indicate a low capacity for elimination, high ones a high capacity for elimination. Consider `CC(C)CNC(=O)[C@H](CCCNC(=N)N)NC(=O)[C@@H]1CCCN1C(=O)[C@@H]1CSCCCC(=O)N[C@@H](Cc2ccc(Cl)cc2)C(=O)N[C@@H](Cc2cccs2)C(=O)N[C@@H](C(C)C)C(=O)N[C@@H](CC(N)=O)C(=O)N1`, for which the outcome in data set [1] was inactive. In addition, the Activity entry in data set [2] was “Not Active”. Further, the fraction unbound at […] in data set [3] was 0.16. The same molecule yielded a clearance in data set [4] of 51 mL/min/kg.
With `CCNC(=O)[C@@H](CCCNC(=N)N)NC(=O)[C@@H]1CCCN1C(=O)[C@@H]1CSSCCC(=O)N[C@@H](Cc2ccc(Cl)cc2)C(=O)N[C@@H](Cc2ccccc2)C(=O)N[C@@H](C(C)C)C(=O)N[C@@H](CC(N)=O)C(=O)N1`, the Activity result in data set [2] is recorded as “Not Active”. In data set [5], this molecule had a CL of 47%. The fraction unbound at […] in data set [3] was 0.05. In addition, in data set [4], the clearance was determined as 7.1 mL/min/kg.
For `CCCNC(=O)[C@@H](CCCNC(=N)N)NC(=O)[C@@H]1CSCN1C(=O)[C@@H]1CSCCCC(=O)N[C@@H](Cc2ccc(Cl)cc2)C(=O)N[C@@H](Cc2cccs2)C(=O)N[C@@H](C(C)C)C(=O)N[C@@H](CC(N)=O)C(=O)N1`, in data set [1], the outcome was inactive. In data set [2], the Activity result is listed as “Not Active”. Further, the CL in data set [5] is 90%. For the same molecule, in data set [3], the fraction unbound at […] is 0.17. In addition, the clearance in data set [4] is 31 mL/min/kg.
For the molecule `CC(C)CNC(=O)[C@@H](CCCNC(=N)N)NC(=O)[C@@H]1C[C@@H](O)CN1C(=O)[C@@H]1CSCCCC(=O)N[C@@H](Cc2ccc(Cl)cc2)C(=O)N[C@@H](Cc2cccs2)C(=O)N[C@@H](C(C)C)C(=O)N[C@@H](CC(N)=O)C(=O)N1`, the result in data set [1] was inactive. Further, in data set [2], the Activity entry is “Not Active”. Moreover, the fraction unbound at […] in data set [3] was 0.13. The molecule also showed a clearance in data set [4] of 7.8 mL/min/kg.
On to `CC(C)CNC(=O)[C@@H](CCCNC(=N)N)NC(=O)[C@@H]1CCCN1C(=O)[C@@H]1CSCCCC(=O)N[C@@H](Cc2ccc(Cl)cc2)C(=O)N[C@@H](Cc2cccs2)C(=O)N[C@@H](C(C)C)C(=O)N[C@@H](CC(N)=O)C(=O)N1`, for which the result in data set [1] was inactive. Also, the Activity entry in data set [2] is recorded as “Not Active”. Besides, in data set [5], the CL turned out to be 63%. The fraction unbound at […] in data set [3] is 0.14. For the same molecule, in data set [4], the clearance is 24 mL/min/kg.
In the same order, the values of `CC(C)[C@@H]1NC(=O)[C@H](Cc2cccs2)NC(=O)[C@H](Cc2ccc(Cl)cc2)NC(=O)CCCSC[C@@H](C(=O)N2CCC[C@H]2C(=O)N[C@H](CCCNC(=N)N)C(=O)NCc2ccccc2)NC(=O)[C@H](CC(N)=O)NC1=O` are “inactive”, “Not Active”, 84%, 0.1 and 23 mL/min/kg.
For `CC(C)[C@@H]1NC(=O)[C@H](Cc2cccs2)NC(=O)[C@H](Cc2ccc(Cl)cc2)NC(=O)CCCSC[C@@H](C(=O)N2CCC[C@H]2C(=O)N[C@H](CCCNC(=N)N)C(=O)NC2CC2)NC(=O)[C@H](CC(N)=O)NC1=O` the same measures were “inactive”, “Not Active”, 67%, 0.09 and 10 mL/min/kg.
Regarding `CC(C)[C@@H]1NC(=O)[C@H](Cc2ccc(F)cc2)NC(=O)[C@H](Cc2ccc(Cl)cc2)NC(=O)CCCSC[C@@H](C(=O)N2CSC[C@H]2C(=O)NCCCCNC(=N)N)NC(=O)[C@H](CC(N)=O)NC1=O` ([Phe(4-Cl)][Phe(4-F)]VNC[Thz]-Agmatine; linker N-5 via X1), in data set [1], the result was inactive. Besides, in data set [2], the Activity result is “Not Active”. Also, the CL in data set [5] amounted to 85%. Besides, the fraction unbound at […] in data set [3] is 0.04. In addition, in data set [4], the clearance is 9.9 mL/min/kg.
For `CCNC(=O)[C@@H](CCCNC(=N)N)NC(=O)[C@@H]1C[C@@H](O)CN1C(=O)[C@@H]1CCSCCC(=O)N[C@@H](Cc2ccc(Cl)cc2)C(=O)N[C@@H](Cc2cccs2)C(=O)N[C@@H](C(C)C)C(=O)N[C@@H](CC(N)=O)C(=O)N1` the same measures were “inactive”, “Not Active”, 58%, 0.1 and 4 mL/min/kg.
In the same order, the values of `CCCNC(=O)[C@@H](CCCNC(=N)N)NC(=O)[C@@H]1CCCN1C(=O)[C@@H]1CSCCCC(=O)N[C@@H](Cc2ccc(Cl)cc2)C(=O)N[C@@H](Cc2cccs2)C(=O)N[C@@H](C(C)C)C(=O)N[C@@H](CC(N)=O)C(=O)N1` are “inactive”, “Not Active”, 59%, 0.16 and 26 mL/min/kg.
In the same order, the values of `CC(C)[C@@H]1NC(=O)[C@H](Cc2ccc(F)cc2)NC(=O)[C@H](Cc2ccc(O)cc2)NC(=O)CCCSC[C@@H](C(=O)N2CCC[C@H]2C(=O)NCCCCNC(=N)N)NC(=O)[C@H](CC(N)=O)NC1=O` (Y[Phe(4-F)]VNCP-Agmatine; linker N-5 via X1) are “inactive”, “Not Active”, 45%, 0.69 and 8.7 mL/min/kg.
As to `CC(C)CNC(=O)[C@@H](CCCNC(=N)N)NC(=O)[C@@H]1CCCN1C(=O)[C@@H]1CCSCCC(=O)N[C@@H](Cc2ccc(Cl)cc2)C(=O)N[C@@H](Cc2cccs2)C(=O)N[C@@H](C(C)C)C(=O)N[C@@H](CC(N)=O)C(=O)N1`, the result in data set [1] was inactive. Moreover, the Activity entry in data set [2] is reported as “Not Active”.
As to `CCCCNC(=O)[C@@H](CCCNC(=N)N)NC(=O)[C@@H]1CCCN1C(=O)[C@@H]1CSCCCC(=O)N[C@@H](Cc2ccc(Cl)cc2)C(=O)N[C@@H](Cc2cccs2)C(=O)N[C@@H](C(C)C)C(=O)N[C@@H](CC(N)=O)C(=O)N1`, in data set [1], the result was inactive. The Activity entry in data set [2] is “Not Active”. For the same molecule, in data set [5], the CL is listed as 57%. For the same molecule, in data set [3], the fraction unbound at […] is 0.11. Further, in data set [4], the clearance turned out to be 31 mL/min/kg.
Regarding `CC(C)[C@@H]1NC(=O)[C@H](Cc2cccs2)NC(=O)[C@H](Cc2ccc(Cl)cc2)NC(=O)CCCSC[C@@H](C(=O)N2CCC[C@H]2C(=O)N[C@H](CCCNC(=N)N)C(=O)NCC2CC2)NC(=O)[C@H](CC(N)=O)NC1=O`, in data set [1], the result was inactive. For the same molecule, the Activity result in data set [2] is recorded as “Not Active”. Also, in data set [3], the fraction unbound at […] is 0.16. Further, in data set [4], the clearance was determined as 21 mL/min/kg.
On to `CC(C)[C@@H]1NC(=O)[C@H](Cc2cccs2)NC(=O)[C@H](Cc2ccc(Cl)cc2)NC(=O)CCCSC[C@@H](C(=O)N2CSC[C@H]2C(=O)NCCCCNC(=N)N)NC(=O)[C@H](CC(N)=O)NC1=O` ([Phe(4-Cl)][2Thi]VNC[Thz]-Agmatine; linker N-5 via X1), for which, in data set [1], the result was inactive. Further, the Activity result in data set [2] is given as “Not Active”. This molecule displayed a CL in data set [5] of 90%. Also, in data set [3], the fraction unbound at […] was 0.16. In addition, the clearance in data set [4] was 16 mL/min/kg.
In the same order, the values of `CCNC(=O)[C@@H](CCCNC(=N)N)NC(=O)[C@@H]1CSCN1C(=O)[C@@H]1CSCCCC(=O)N[C@@H](Cc2ccc(Cl)cc2)C(=O)N[C@@H](Cc2cccs2)C(=O)N[C@@H](C(C)C)C(=O)N[C@@H](CC(N)=O)C(=O)N1` are “inactive”, “Not Active”, 80%, 0.07 and 28 mL/min/kg.
For `CC(C)CNC(=O)[C@@H](CCCNC(=N)N)NC(=O)[C@@H]1CCCN1C(=O)[C@@H]1CCSCCC(=O)N[C@@H](Cc2ccc(Cl)cc2)C(=O)N[C@@H](Cc2ccccc2)C(=O)N[C@@H](C(C)C)C(=O)N[C@@H](CC(N)=O)C(=O)N1` the same measures were “inactive”, “Not Active”, 88%, 0.05 and 5.4 mL/min/kg.
Turning to `CCNC(=O)[C@@H](CCCNC(=N)N)NC(=O)[C@@H]1CCCN1C(=O)[C@@H]1CSCCCC(=O)N[C@@H](Cc2ccc(Cl)cc2)C(=O)N[C@@H](Cc2cccs2)C(=O)N[C@@H](C(C)C)C(=O)N[C@@H](CC(N)=O)C(=O)N1`, the result in data set [1] was inactive. Moreover, in data set [2], the Activity result is “Not Active”. In data set [5], the CL is reported as 49%. The fraction unbound at […] in data set [3] is 0.16. The molecule further gave a clearance in data set [4] of 10 mL/min/kg.
On to `CC(C)[C@@H]1NC(=O)[C@H](Cc2ccc(F)cc2)NC(=O)[C@H](Cc2ccc(Cl)cc2)NC(=O)CCCSC[C@@H](C(=O)N2CCC[C@H]2C(=O)NCCCCNC(=N)N)NC(=O)[C@H](CC(N)=O)NC1=O` ([Phe(4-Cl)][Phe(4-F)]VNCP-Agmatine; linker N-5 via X1), for which, in data set [1], the outcome was inactive. Further, the Activity entry in data set [2] is given as “Not Active”. In data set [3], the fraction unbound at […] was 0.06. For the same molecule, in data set [4], the clearance was 7.5 mL/min/kg.
